Experimental data as given in ChEMBL document CHEMBL1122036, “Use of adenine nucleotide derivatives to assess the potential of exo-active-site-directed reagents as species- or isozyme-specific enzyme inactivators. 3. Synthesis of adenosine 5'-triphosphate derivatives with N6- or 8-substituents bearing iodoacetyl groups” (J Med Chem, 1982).
Each block holds one compound with its values, some of them ahead of it.

What was measured:
[1] = Reaction velocity relative to ATP (=1) in yeast hexokinase was determined at 5 mM concentration.; assay type: ADME; details: 5000 µM
[2] = species on record: Rattus norvegicus; assay: Substrate property, maximum velocity relative to ADP (100) in rat muscle pyruvate kinase was determined; assay type: ADME, organism-based; details: in vivo
Procedure, shortened: (§1)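 Rat muscle, liver and kidney pyruvate kinase isozymes, isolated as before, with ADP analogues as substrate. Optical density change at 340 nm, 22-24 °C, 1 mL. Five or more substrate concentrations. Km and Vmax come from linear Lineweaver-Burk plots, with Vmax relative to ADP (100).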

[3] = Substrate property, maximum velocity relative to ADP (100) in rat muscle pyruvate kinase was determined; details: in vitro
[4] = species on record: Rattus norvegicus; assay: Substrate concentration for half maximum- reaction velocity in rat liver pyruvate kinase; assay type: ADME, organism-based; details: in vivo; procedure, shortened: as §1
[5] = species on record: Rattus norvegicus; assay: Substrate concentration for half maximum-velocity in rat kidney pyruvate kinase was determined; assay type: ADME, organism-based; details: in vivo; procedure, shortened: as §1
[6] = species on record: Rattus norvegicus; assay: Substrate concentration for half maximum-velocity in rat muscle pyruvate kinase was determined.; assay type: ADME, organism-based; details: in vivo; procedure, shortened: as §1
[7] = species on record: Rattus norvegicus; assay: Substrate property, maximum velocity relative to ADP (100) in rat kidney pyruvate kinase was determined; assay type: ADME, organism-based; details: in vivo; procedure, shortened: as §1
[8] = species on record: Rattus norvegicus; assay: Substrate property, maximum velocity relative to ADP (100) in rat liver pyruvate kinase was determined; assay type: ADME, organism-based; details: in vivo; procedure, shortened: as §1
[9] = species on record: Rattus norvegicus; assay: Maximum velocity in rat liver adenylate kinase II relative to ATP(=100); assay type: ADME, organism-based; details: in vivo
Procedure, shortened: (§2)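 Rat liver AK II and AK III, isolated as before. Optical density change at 340 nm followed at 22-24 °C in 1 mL. Five or more substrate concentrations; stocks contained equimolar MgCl2. Vmax comes from linear Lineweaver-Burk plots and is expressed relative to ATP (100).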

[10] = species on record: Rattus norvegicus; assay: Maximum velocity in rat liver adenylate kinase III relative to ATP(=100); assay type: ADME, organism-based; details: in vivo; procedure, shortened: as §2
[11] = target: Adenylate kinase 2, mitochondrial (Rattus norvegicus, UniProt P29410); assay: Competitive inhibition of adenylate kinase II in rat liver with respect to ATP; assay type: tissue-based
Procedure, shortened: (§3)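 Rat liver adenylate kinase isozymes (AK II, AK III), isolated as before. Read as rate of change in optical density at 340 nm, 22-24 °C, 1 mL final volume. Five or more levels of ATP at each of two inhibitor levels, inhibitor at 1-5 times the inhibition constant. Ki taken from replots of inhibitor concentration vs Lineweaver-Burk slopes. Stocks contained equimolar MgCl2.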

[12] = target: GTP:AMP phosphotransferase AK3, mitochondrial (Rattus norvegicus, UniProt P29411); assay: Competitive inhibition of adenylate kinase III in rat liver with respect to ATP; assay type: tissue-based; procedure, shortened: as §3
Sequence of GTP:AMP phosphotransferase AK3, mitochondrial (P29411 whole entry): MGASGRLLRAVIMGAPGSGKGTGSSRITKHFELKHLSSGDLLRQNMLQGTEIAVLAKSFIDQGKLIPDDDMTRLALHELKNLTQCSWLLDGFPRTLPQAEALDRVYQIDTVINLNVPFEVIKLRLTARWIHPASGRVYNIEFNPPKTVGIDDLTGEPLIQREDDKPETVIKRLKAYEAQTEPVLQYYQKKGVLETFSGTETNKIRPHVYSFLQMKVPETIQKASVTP

[13] = species on record: Rattus norvegicus; assay: Maximum velocity relative to ADP (100) in rat muscle pyruvate kinase was determined; assay type: ADME, organism-based; details: in vivo; procedure, shortened: as §1

Velocity relative to ATP [1]: 1.8
SMILES: O=C(CI)NCCCCCCCCNc1ncnc2c1ncn2[C@@H]1O[C@H](COP(=O)(O)OP(=O)(O)OP(=O)(O)O)[C@@H](O)[C@H]1O

Vmax [2]: 0%
Vmax [3]: 0%
SMILES: CC(=O)NCCCCCCNc1nc2c(N)ncnc2n1[C@@H]1O[C@H](COP(=O)(O)OP(=O)(O)O)[C@@H](O)[C@H]1O

Velocity relative to ATP [1]: 1.2
SMILES: CN(CCCCN(C)c1ncnc2c1ncn2[C@@H]1O[C@H](COP(=O)(O)OP(=O)(O)OP(=O)(O)O)[C@@H](O)[C@H]1O)C(=O)CCCNC(=O)CI

Km [4]: 700 µM
Km [5]: 1700 µM
Km [6]: 3600 µM
Vmax [2]: 20%
Vmax [7]: 18%
Vmax [8]: 21%
SMILES: CC(=O)N(C)CCCCN(C)c1ncnc2c1ncn2[C@@H]1O[C@H](COP(=O)(O)OP(=O)(O)O)[C@@H](O)[C@H]1O

Vmax [9]: 0%
Vmax [10]: 0%
Ki [11]: 1100 µM
Ki [12]: 900 µM
SMILES: CC(=O)N(C)CCCCN(C)c1ncnc2c1ncn2[C@@H]1O[C@H](COP(=O)(O)OP(=O)(O)OP(=O)(O)O)[C@@H](O)[C@H]1O

Velocity relative to ATP [1]: 0.54
SMILES: Nc1ncnc2c1nc(NCCCCCCCCNC(=O)CI)n2[C@@H]1O[C@H](COP(=O)(O)OP(=O)(O)OP(=O)(O)O)[C@@H](O)[C@H]1O

Velocity relative to ATP [1]: 0.73
SMILES: CN(CCCN(C)C(=O)CCCCNc1ncnc2c1ncn2[C@@H]1O[C@H](COP(=O)(O)OP(=O)(O)OP(=O)(O)O)[C@@H](O)[C@H]1O)C(=O)CCCCNC(=O)CI

Km [6]: 70 µM
Vmax [13]: 1.5%
SMILES: CN(CCCN(C)C(=O)CCCCNc1ncnc2c1ncn2[C@@H]1O[C@H](COP(=O)(O)OP(=O)(O)O)[C@@H](O)[C@H]1O)C(=O)CCCCNC(=O)OCc1ccccc1
